An excerpt weighted towards active compounds, which were near 3.9% of everything screened.
HSF-1 act = HSF-1 activators, primary screen, NIH3T3-HGL cells, MG132 stress, luminescence, single point | AID 504408, 2011 | 300,000 tested, 1.7% active | NIH3T3-HGL HSF-1 luciferase reporter, 8 h; 100% = twice DMSO control signal | activation, % at 9 µM;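 active = mean replicate activation of at least 50% with a set share of replicates each reaching 50%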;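 note: 0% = median of the neutral control wells and 100% = twice that signal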
HSP90 refold inh = HSP90 inhibitors, primary screen, cell lysate, luminescence | inhibition, % at 5.6 µM | 290,000 tested, 0.91% active | Heat shock protein HSP 90 (rabbit reticulocyte lysate; luciferase refolding) | Rabbit reticulocyte lysate, luciferase refolding luminescence, 3 h;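 active = inhibition above the screen-wide mean plus 3 SD, computed separately per campaign, cut at about 16% in these data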;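 note: 0% = DMSO wells and 100% = 60 µM geldanamycin wells; inhibitors lower the luminescence because luciferase stays unfolded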
FID counter = compounds displacing fluorescent DNA intercalator, primary screen, artefact control for HCV NS3 helicase inhibitor project, biochemical, FID fluorescence; DNA fluorescent intercalator displacement; inhibition, % at 7.9 µM; 290,000 tested, 0.17% active; AID 1845, 2009; in the data active = inhibition above about 37%;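 note: 0% = vehicle and 100% = reference compound; higher means more ethidium bromide displaced from hairpin DNA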
NS3 helicase inh = inhibitors of HCV NS3 helicase, primary screen, biochemical, Cy5 molecular beacon fluorescence. NS3 helicase DNA unwinding. inhibition, % at 10.9 µM. AID 1800, 2009. 290,000 tested, 0.56% active;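 active = inhibition above the mean of all tested compounds plus 3 SD, set per campaign, cut at about 35% in these data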;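 note: 0% = DMSO wells and 100% = thioflavine S control wells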
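Assay system: hepatitis C virus NS3 helicase domain fragment enzyme. Also added: annealed dual-labelled DNA beacon duplex, ATP-started. Timing: 1 h reaction at 25 °C, ATP-initiated. Technique: Cy5 fluorescence at 0 and 60 min, beacon hairpin quenching. Evaluation: % inhibition of unwinding. Replication: one well per compound.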
core dimer inh = inhibitors of HCV core protein dimerization, primary screen, biochemical, TR-FRET, high-throughput | AID 1899, 2009 | TR-FRET GST/Flag-core106 dimerization, 1536-well | 300,000 tested, 0.33% active | inhibition, % at 5 µM;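 active = inhibition above the mean of all tested compounds plus 3 SD, set per screening campaign, cut at about 45% in these data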
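test system = GST/Flag-tagged HCV core106 proteins | probe or stimulus = Eu donor and XL665 acceptor anti-tag antibodies | times = compound-protein-antibody incubation 4 h at 22.5 °C | signal = TR-FRET, excitation 340 nm, emission 617 and 671 nm | measure = percent inhibition of core106 dimerization signal | controls = wells lacking GST-core106 and wells with excess unlabelled core106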
HSF1 inh = HSF1 inhibitors in luciferase reporter cells, primary screen, cell-based, NIH3T3, luminescence | NIH3T3-HGL HSE-luciferase, MG132-induced, luminescence 8 h; active compounds read low | activity change, negative = inhibition, % at 7.5 µM (by protocol) | 300,000 tested, 0.77% active | AID 2098, 2009;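 active = more than half of replicate wells show activity change below -50%, luminescence cut by over half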;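 note: luciferase reports HSF-1 transcriptional activity via heat shock element; 0% = median of DMSO wells and -100% = zero luminescence signal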
* hit, by the source's call; ? = inconclusive; . = not tested or not shown.

SMILES | HSF-1 act | HSP90 refold inh | FID counter | NS3 helicase inh | core dimer inh | HSF1 inh
Nc1nc(SCC(=O)C23CC4CC(CC(C4)C2)C3)n[nH]1 | 27 | 2 | 2 | -6 | -2 | 1
CCOc1ccc(/C=C2\SC(=S)N(C(C(=O)O)c3ccccc3)C2=O)cc1OC (stereo unspecified) | -17 | 2 | -24 | 28 | 6 | 2
O=C(CC(=O)Nc1ccc(Cl)cc1Cl)Nc1ccc(Cl)cc1Cl | -40 | -1 | -4 | -2 | 10 | -27
CCCCn1c(=N)n(CC(O)COc2ccc(C)cc2)c2ccccc21 (stereo unspecified) | -2 | 4 | 41* | -92 | -4 | -4
COc1ccc(CNc2oc(-c3cccc4ccccc34)nc2P(=O)(OC)OC)cc1 | 17 | -4 | -29 | -18 | 2 | 3
COc1ccccc1C(=O)Nc1cccc(N(C)S(C)(=O)=O)c1 | 50* | 0 | -10 | -7 | -4 | 8
CC(C)(C)c1ccc(Cn2c(=N)n(CC(O)c3ccco3)c3ccccc32)cc1 (stereo unspecified) | 56* | -3 | 26 | -54 | -6 | 24
CCCOC1CCCN(C(=O)c2cc(COc3c(F)cccc3F)on2)C1 (stereo unspecified) | 58* | -3 | -44 | 1 | 11 | 42
O=C(CCn1nc(-c2ccccc2)ccc1=O)N1CCN(c2ccccn2)CC1 | -2 | 0 | -31 | -4 | 0 | -5
Cc1ccccc1NC(=S)c1nc2ccccc2[nH]1 | 67* | -2 | -6 | -40 | -7 | 33
CCOC(=O)c1ccc(N/C=C\C(=O)c2cccc(OC)c2)cc1 | -9 | 3 | -6 | 0 | 9 | 4
COc1ccc2c3c(c(=O)oc2c1OCC(N)=O)CCCC3 | 16 | 1 | -1 | -6 | 2 | 2
Cc1ccc(C(=O)/C=C\C(=O)c2ccc(C)cc2)cc1 | 294* | 4 | 1 | -8 | -6 | 231
Cc1ccc(NC(=O)c2ccc([N+](=O)[O-])cc2Cl)nc1 | 52* | 1 | -2 | 0 | -1 | 14
CCOc1ccc(NCc2nnc(SCC(=O)Nc3nc(-c4ccccc4)cs3)n2-c2ccccc2)cc1 | -68 | 6 | -3 | 5 | 31 | -67*
O=C(CSc1nc2ccccc2n1S(=O)(=O)c1ccccc1)N1CCCC1 | -17 | 2 | 3 | 2 | 2 | -4
CCOc1ccccc1/C=C/c1onc(C)c1S(=O)(=O)N1CCC(C(=O)NC(C)(C)C)CC1 | -86 | 4 | -46 | -8 | 4 | -83*
CCNS(=O)(=O)c1cc(OC)ccc1OC | -35 | 6 | 38* | 0 | -2 | -17
O=C(Nc1nc2cc3c(cc2s1)OCCO3)c1ccc([N+](=O)[O-])o1 | 104* | 10 | 9 | 6 | 5 | 92
Cc1nonc1C1CCCN1Cc1cn[nH]c1-c1ccc(-c2ccccc2)cc1 (stereo unspecified) | 62* | -1 | -1 | -18 | 1 | 49
COc1ccc(S(=O)(=O)N(CC(=O)N2CCOCC2)Cc2ccccc2)cc1C | -8 | 5 | -25 | 4 | 1 | 3
CC(=O)c1cn(CC(=O)Nc2ccccc2C)c2ccccc12 | -83 | 0 | -3 | 2 | -3 | -80*
Cc1ccc(N=Cc2ccc(N(C)C)cc2)cc1 | 28 | -2 | 4 | 4 | -6 | -1
C=C1C(=O)C=C2CN(C(=O)c3ccccc3)[C@@](Cc3ccc(F)cc3)(C(=O)OC)[C@@H]12 | ? | 18* | -16 | 4 | 13 | 40
COc1ccc(C(CNC(=O)c2ccc3c(c2)C(=O)N(CCC(C)C)C3=O)N2CCOCC2)cc1 (stereo unspecified) | -1 | -1 | -14 | -20 | -1 | -5
CCCn1c(N)c(N(CCOC)C(=O)COC(=O)CSc2cc(C)c3ccccc3n2)c(=O)[nH]c1=O | 14 | . | . | . | 6 | 0
CC(CCC(=O)O)C1CC[C@H]2C3CCC4CC(=O)CCC4(C)[C@H]3CC(=O)C12C (stereo partly specified) | 58* | 3 | -50 | 34 | -1 | 13
C/C(CC(=O)Nc1ccc(Cl)c(Cl)c1)=N\NC(=O)C(=O)N1CCCCC1 | 54* | -1 | -5 | -12 | -4 | 43

Assay outcomes: PubChem, several laboratories
